# Structures can show the parent of a compound that is named as a salt. Where two headings read alike, the source gives them in different places.
# Tests used:
# lung HOP-62 = settings: read-out: cytotoxicity (GI50 in μM) lung HOP-62; cited from earlier work
# melanoma UACC-62 = settings: read-out: cytotoxicity (GI50 in μM) melanoma UACC-62; cited from earlier work
# Human recombinant Top1 [1] = biological target: T1, Human recombinant Top1 (Homo sapiens, UniProt P11387); settings: graded relative to 1 μM camptothecin; cited from earlier work
# T1 sequence (P11387 1-765): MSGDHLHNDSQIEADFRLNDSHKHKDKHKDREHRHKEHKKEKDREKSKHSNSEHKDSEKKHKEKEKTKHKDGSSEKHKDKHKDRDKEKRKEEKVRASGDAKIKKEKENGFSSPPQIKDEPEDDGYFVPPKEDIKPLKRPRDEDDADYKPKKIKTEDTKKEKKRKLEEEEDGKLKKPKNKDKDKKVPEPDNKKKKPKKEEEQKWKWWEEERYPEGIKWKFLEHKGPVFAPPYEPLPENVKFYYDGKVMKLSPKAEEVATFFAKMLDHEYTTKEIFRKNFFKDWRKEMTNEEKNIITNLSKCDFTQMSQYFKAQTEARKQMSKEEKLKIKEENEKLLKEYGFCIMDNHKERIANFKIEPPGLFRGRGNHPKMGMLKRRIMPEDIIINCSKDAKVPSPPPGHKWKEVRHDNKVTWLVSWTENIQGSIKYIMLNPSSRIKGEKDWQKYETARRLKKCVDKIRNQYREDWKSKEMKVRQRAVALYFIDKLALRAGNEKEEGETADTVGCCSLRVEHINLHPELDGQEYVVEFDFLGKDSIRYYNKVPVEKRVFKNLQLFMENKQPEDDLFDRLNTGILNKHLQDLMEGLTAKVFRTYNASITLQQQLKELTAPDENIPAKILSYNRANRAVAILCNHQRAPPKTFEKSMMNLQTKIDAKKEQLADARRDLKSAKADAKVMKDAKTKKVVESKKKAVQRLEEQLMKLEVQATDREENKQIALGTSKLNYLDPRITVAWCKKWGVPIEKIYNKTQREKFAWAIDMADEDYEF
# prostate DU-145 = settings: read-out: cytotoxicity (GI50 in μM) prostate DU-145; cited from earlier work
# ovarian OVACAR-3 = settings: read-out: cytotoxicity (GI50 in μM) ovarian OVACAR-3; cited from earlier work
# colon HCT-116 = settings: read-out: cytotoxicity (GI50 in μM) colon HCT-116; cited from earlier work
# CNS SF-539 = settings: read-out: cytotoxicity (GI50 in μM) CNS SF-539; cited from earlier work
# renal SN12C = settings: read-out: cytotoxicity (GI50 in μM) renal SN12C; cited from earlier work
# [2] = system: 60 common human cancer cell lines (NCI-60); settings: cited from earlier work
# breast MCF7 = settings: read-out: cytotoxicity (GI50 in μM) breast MCF7; cited from earlier work
# [3] = system: 60 common human cancer cell lines (NCI-60); test: NCI-60 five-dose screen, mean-graph midpoint; assay type: cell-based
# Procedure, shortened: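 NCI-DTP screen across 60 human cancer cell lines. One-dose prescreen at 10 μM; compounds passing the cutoff went to five concentrations, 100 μM to 10 nM. GI50 per cell line interpolated from five-dose data.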
# recombinant TDP1 = recombinant TDP1 (Homo sapiens, UniProt Q9NUW8); test: Gel-based assay measuring the inhibition of recombinant TDP1; assay type: biochemical; settings: for IC50: read-out: TDP1 inhibition, semiquantitative IC50 scale
# Human recombinant Top1 [4] = biological target: T1, Human recombinant Top1; test: Top1-mediated DNA cleavage assay; assay type: biochemical; settings: graded relative to 1 μM camptothecin
# [5] = read-out: MGM values, range over the named compounds
# [6] = read-out: MGM values, range over the named series
# [7] = Homo sapiens, 60 cell, read-out: MGM
# Chain of recombinant TDP1 (Q9NUW8 whole entry): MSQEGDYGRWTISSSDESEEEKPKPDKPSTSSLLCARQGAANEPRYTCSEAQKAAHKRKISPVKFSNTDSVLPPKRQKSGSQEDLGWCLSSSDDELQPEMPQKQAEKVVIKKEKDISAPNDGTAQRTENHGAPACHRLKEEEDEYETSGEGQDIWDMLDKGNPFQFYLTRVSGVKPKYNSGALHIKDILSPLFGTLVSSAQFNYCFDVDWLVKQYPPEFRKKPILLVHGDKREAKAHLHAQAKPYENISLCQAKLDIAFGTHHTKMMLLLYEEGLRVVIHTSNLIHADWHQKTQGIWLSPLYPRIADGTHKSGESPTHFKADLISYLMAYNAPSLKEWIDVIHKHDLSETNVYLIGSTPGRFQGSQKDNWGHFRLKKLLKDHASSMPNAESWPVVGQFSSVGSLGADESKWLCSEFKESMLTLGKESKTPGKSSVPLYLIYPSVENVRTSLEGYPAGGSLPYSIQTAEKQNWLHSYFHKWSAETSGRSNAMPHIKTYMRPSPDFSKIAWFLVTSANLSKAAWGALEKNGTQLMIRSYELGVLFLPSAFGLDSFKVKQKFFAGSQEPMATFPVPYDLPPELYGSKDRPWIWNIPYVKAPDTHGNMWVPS
compound,measurement,setting,value
COc1cccc2c1-c1c(c3ccc([N+](=O)[O-])cc3c(=O)n1CCCN)C2=O [Compound 4],GI50,lung HOP-62,1.1 µM
same,GI50,melanoma UACC-62,2.3 µM
same,Top1 cleavage,Human recombinant Top1 [1],++++
same,GI50,prostate DU-145,1.1 µM
same,GI50,ovarian OVACAR-3,2.3 µM
COc1ccc2c(c1)C(=O)c1c-2n(CCCN)c(=O)c2cc([N+](=O)[O-])ccc12 [Compound 5],GI50,colon HCT-116,< 0.01 µM
same,GI50,lung HOP-62,< 0.01 µM
same,GI50,melanoma UACC-62,< 0.01 µM
same,GI50,CNS SF-539,< 0.01 µM
same,Top1 cleavage,Human recombinant Top1 [1],+++++
same,GI50,renal SN12C,< 0.01 µM
COc1cc2c(cc1O)-c1c(c3cc(OC)c(OC)cc3c(=O)n1CCCn1ccnc1)C2=O [Compound 9],GI50,colon HCT-116,> 100 µM
same,GI50,lung HOP-62,> 100 µM
same,GI50,"[2]; read-out: MGM, average GI50 across 60 cell lines",42000 ± 7000 nM
same,GI50,melanoma UACC-62,0.33 µM
same,GI50,breast MCF7,0.05 µM
same,Top1 cleavage,Human recombinant Top1 [1],++(+)
same,GI50,prostate DU-145,> 100 µM
same,GI50,ovarian OVACAR-3,> 100 µM
COc1cc2c(cc1O)C(=O)c1c-2n(CCCN2CCOCC2)c(=O)c2cc(OC)c(OC)cc12 [Compound 10],GI50,colon HCT-116,0.03 µM
same,GI50,lung HOP-62,0.02 µM
same,GI50,[2]; [5],55 to 87 nM
same,GI50,melanoma UACC-62,0.02 µM
same,GI50,breast MCF7,0.02 µM
same,GI50,CNS SF-539,0.02 µM
same,Top1 cleavage,Human recombinant Top1 [1],+++++
same,GI50,renal SN12C,0.02 µM
same,GI50,prostate DU-145,0.02 µM
same,GI50,ovarian OVACAR-3,0.03 µM
COc1cc2c(cc1O)C(=O)c1c-2n(CCCn2ccnc2)c(=O)c2cc(OC)c(OC)cc12 [Compound 11],GI50,colon HCT-116,< 0.01 µM
same,GI50,lung HOP-62,< 0.01 µM
same,GI50,[2]; [5],55 to 87 nM
same,GI50,melanoma UACC-62,< 0.01 µM
same,GI50,breast MCF7,< 0.01 µM
same,GI50,CNS SF-539,< 0.01 µM
same,GI50,renal SN12C,< 0.01 µM
same,GI50,prostate DU-145,< 0.01 µM
same,GI50,ovarian OVACAR-3,0.02 µM
"COc1cc2c(cc1O)C(=O)c1c-2n(CCCN2CCOCC2)c(=O)c2cc([N+](=O)[O-])ccc12 [Compound 21, 9-Hydroxy-8-methoxy-6-(3-morpholinopropyl)-3-nitro-5H-indeno[1,2-c]isoquinoline-5,11(6H)-dione Hydrobromide]",GI50,[3]; [6],16 to 21 nM
"COc1cc2c(cc1O)C(=O)c1c-2n(CCCn2ccnc2)c(=O)c2cc([N+](=O)[O-])ccc12 [Compound 23, 6-(3-(1H-Imidazol-1-yl)propyl)-9-hydroxy-8-methoxy-3-nitro-5H-indeno[1,2-c]isoquinoline-5,11(6H)-dione Hydrobromide]",GI50,[3]; [6],16 to 21 nM
"Br.COc1cc2c(cc1O)C(=O)c1c-2n(CCCN)c(=O)c2cc([N+](=O)[O-])ccc12 [Compound 25, 6-(3-Aminopropyl)-9-hydroxy-8-methoxy-3-nitro-5H-indeno[1,2-c]isoquinoline-5,11(6H)-dione Hydrobromide]",GI50,[3]; [6],16 to 21 nM
same,TDP1 inhibitory activity (in words),recombinant TDP1,TDP1 inhibitors
same,IC50,recombinant TDP1,12000 to 37000 nM
"COc1cc2c(cc1O)-c1c(c3ccc([N+](=O)[O-])cc3c(=O)n1CCCN1CCOCC1)C2=O [Compound 32, 8-Hydroxy-9-methoxy-6-(3-morpholinopropyl)-3-nitro-5H-indeno[1,2-c]isoquinoline-5,11(6H)-dione Hydrobromide]",GI50,[3]; [7],200 nM
"Br.COc1cc2c(cc1O)-c1c(c3ccc([N+](=O)[O-])cc3c(=O)n1CCCn1ccnc1)C2=O [Compound 34, 6-(3-(1H-Imidazol-1-yl)propyl)-8-hydroxy-9-methoxy-3-nitro-5H-indeno[1,2-c]isoquinoline-5,11(6H)-dione Hydrobromide]",GI50,[3]; [7],740 nM
same,IC50,recombinant TDP1,12000 to 37000 nM
same,Top1 cleavage,Human recombinant Top1 [4],++(+)
"Br.COc1cc2c(cc1O)-c1c(c3ccc([N+](=O)[O-])cc3c(=O)n1CCCN)C2=O [Compound 36, 6-(3-Aminopropyl)-8-hydroxy-9-methoxy-3-nitro-5H-indeno[1,2-c]isoquinoline-5,11(6H)-dione Hydrobromide]",TDP1 inhibitory activity (in words),recombinant TDP1,TDP1 inhibitors
same,IC50,recombinant TDP1,12000 to 37000 nM
"O=C1c2cccc(O)c2-c2c1c1ccc([N+](=O)[O-])cc1c(=O)n2CCCN1CCOCC1 [Compound 43, 7-Hydroxy-6-(3-morpholinopropyl)-3-nitro-5H-indeno[1,2-c]-isoquinoline-5,11(6H)-dione]",Top1 cleavage,Human recombinant Top1 [4],++ (50–75% activity)
"O=C1c2cccc(O)c2-c2c1c1ccc([N+](=O)[O-])cc1c(=O)n2CCCn1ccnc1 [Compound 44, 6-(3-(1H-Imidazol-1-yl)propyl)-7-hydroxy-3-nitro-5H-indeno[1,2-c]isoquinoline-5,11(6H)-dione]",Top1 cleavage,Human recombinant Top1 [4],+++ (75–95% activity)
"Cl.NCCCn1c2c(c3ccc([N+](=O)[O-])cc3c1=O)C(=O)c1cccc(O)c1-2 [Compound 45, 6-(3-Aminopropyl)-7-hydroxy-3-nitro-5H-indeno[1,2-c]-isoquinoline-5,11(6H)-dione Hydrochloride]",TDP1 inhibitory activity (in words),recombinant TDP1,TDP1 inhibitors
same,IC50,recombinant TDP1,12000 to 37000 nM
same,Top1 cleavage,Human recombinant Top1 [4],++ (50–75% activity)
"Br.O=C1c2ccc(O)cc2-c2c1c1ccc([N+](=O)[O-])cc1c(=O)n2CCCN1CCOCC1 [Compound 55, 8-(Hydroxy)-6-(3-morpholinopropyl)-3-nitro-5H-indeno[1,2-c]-isoquinoline-5,11(6H)-dione]",GI50,[3]; [6],56 to 407 nM
same,Top1 cleavage,Human recombinant Top1 [4],++++
"O=C1c2c(O)cccc2-c2c1c1ccc([N+](=O)[O-])cc1c(=O)n2CCCN1CCOCC1 [Compound 56, 10-(Hydroxy)-6-(3-morpholinopropyl)-3-nitro-5H-indeno[1,2-c]-isoquinoline-5,11(6H)-dione]",GI50,[3]; [7],3500 nM
same,GI50,[3]; [6],234 to 3550 nM
"O=C1c2ccc(O)cc2-c2c1c1ccc([N+](=O)[O-])cc1c(=O)n2CCCn1ccnc1 [Compound 59, 6-(3-(1H-Imidazol-1-yl)propyl)-8-hydroxy-3-nitro-5H-indeno[1,2-c]isoquinoline-5,11(6H)-dione Hydrobromide]",GI50,[3]; [6],56 to 407 nM
"O=C1c2c(O)cccc2-c2c1c1ccc([N+](=O)[O-])cc1c(=O)n2CCCn1ccnc1 [Compound 60, 6-(3-(1H-Imidazol-1-yl)propyl)-10-hydroxy-3-nitro-5H-indeno-[1,2-c]isoquinoline-5,11(6H)-dione Hydrobromide]",GI50,[3]; [6],234 to 3550 nM
"Br.NCCCn1c2c(c3ccc([N+](=O)[O-])cc3c1=O)C(=O)c1ccc(O)cc1-2 [Compound 63, 6-(3-Aminopropyl)-8-hydroxy-3-nitro-5H-indeno[1,2-c]-isoquinoline-5,11(6H)-dione Hydrobromide]",GI50,[3]; [7],410 ± 1000 nM
same,GI50,[3]; [6],56 to 407 nM
same,TDP1 inhibitory activity (in words),recombinant TDP1,TDP1 inhibitors
same,IC50,recombinant TDP1,1000 to 12000 nM
"Br.NCCCn1c2c(c3ccc([N+](=O)[O-])cc3c1=O)C(=O)c1c(O)cccc1-2 [Compound 64, 6-(3-Amino-propyl)-10-hydroxy-3-nitro-5H-indeno[1,2-c]isoquinoline-5,11(6H)-dione Hydrobromide]",GI50,[3]; [7],2000 nM
same,GI50,[3]; [6],234 to 3550 nM
same,TDP1 inhibitory activity (in words),recombinant TDP1,TDP1 inhibitors
same,IC50,recombinant TDP1,12000 to 37000 nM
"Br.O=C1c2cc(O)ccc2-c2c1c1ccc([N+](=O)[O-])cc1c(=O)n2CCCN1CCOCC1 [Compound 69, 9-Hydroxy-6-(3-morpholinopropyl)-3-nitro-5H-indeno[1,2-c]-isoquinoline-5,11(6H)-dione Hydrobromide]",Top1 cleavage,Human recombinant Top1 [4],+++++
"Br.NCCCn1c2c(c3ccc([N+](=O)[O-])cc3c1=O)C(=O)c1cc(O)ccc1-2 [Compound 71, 6-(3-Aminopropyl)-9-hydroxy-3-nitro-5H-indeno[1,2-c]-isoquinoline-5,11(6H)-dione Hydrobromide]",GI50,[3]; [7],120 nM
same,TDP1 inhibitory activity (in words),recombinant TDP1,TDP1 inhibitors
same,IC50,recombinant TDP1,37000 to 111000 nM
same,Top1 cleavage,Human recombinant Top1 [4],++++
O=C1c2ccccc2-c2c1c1ccccc1c(=O)n2CCCNCCCNCCCn1c2c(c3ccccc3c1=O)C(=O)c1ccccc1-2 [Compound 72],IC50,recombinant TDP1,1000 to 12000 nM
